Experimental data published in ChEMBL document CHEMBL5724801, “EUbOPEN Chemogenomics Library - Multiplex” (2024).
Several values for one entry are separate records, joined by “and”; a condition that tells them apart may be missing. Equal entries are not always repeated.

System: U2OS
Test: Multiplex assay against U2OS
Type: toxicity, cell-based
Conditions: human
Summary of the method: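 On a CQ1 microscope at 37°C and 5% CO2, live cells were imaged after compound addition. They had been stained at seeding with Hoechst33342, BioTracker Green Microtubule Cytoskeleton Dye, MitoTracker Red and Annexin V Alexa Fluor 680. CellPathfinder machine-learning gating assigned cells to Hoechst high-intensity objects or normal cells, normal cells to healthy, pyknosed or fragmented nuclei, and pyknosed cells to mitotic or apoptotic. Tubulin, mitochondrial-mass and membrane-permeability phenotypes are per cents of healthy-nucleus cells.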

[1] = 12 h, 1 µM, compound concentration 1 uM
[2] = 12 h, 10 µM, compound concentration 10 uM
[3] = 24 h, 1 µM, compound concentration 1 uM
[4] = 24 h, 10 µM, compound concentration 10 uM
[5] = 48 h, 1 µM, compound concentration 1 uM
[6] = 48 h, 10 µM, compound concentration 10 uM

Compound: CN1CCN2c3ncccc3Cc3ccccc3C2C1 (stereo not drawn) [MIRTAZAPINE]
- Population Apoptotic (%) [1]: 82% and 100%
- Population Fragmented Nuclei (%) [1]: 21%
- Population Healthy Nuclei (%) [1]: 67% and 72%
- Population Hoechst High Intensity Objects (%) [1]: 1%
- Population Membrane Permeable-Phenotype (%) [1]: 3% and 5%
- Population Mitochondria Different-Phenotype (%) [1]: 1% and 6%
- Population Mitotic Cells (%) [1]: 17% and 0%
- Population Normal (%) [1]: 99% and 98%
- Population Pyknosed Nuclei (%) [1]: 11% and 6%
- Population Tubulin-Different-Phenotype (%) [1]: 2% and 3%
- Population Apoptotic (%) [2]: 73% and 66%
- Population Fragmented Nuclei (%) [2]: 19% and 13%
- Population Healthy Nuclei (%) [2]: 71% and 82%
- Population Hoechst High Intensity Objects (%) [2]: 3%
- Population Membrane Permeable-Phenotype (%) [2]: 6% and 3%
- Population Mitochondria Different-Phenotype (%) [2]: 5% and 4%
- Population Mitotic Cells (%) [2]: 26% and 33%
- Population Normal (%) [2]: 96%
- Population Pyknosed Nuclei (%) [2]: 8% and 3%
- Population Tubulin-Different-Phenotype (%) [2]: 6% and 0%
- Population Apoptotic (%) [3]: 85% and 100%
- Population Fragmented Nuclei (%) [3]: 15% and 26%
- Population Healthy Nuclei (%) [3]: 76% and 63%
- Population Hoechst High Intensity Objects (%) [3]: 2% and 3%
- Population Membrane Permeable-Phenotype (%) [3]: 5% and 3%
- Population Mitochondria Different-Phenotype (%) [3]: 3%
- Population Mitotic Cells (%) [3]: 14% and 0%
- Population Normal (%) [3]: 97% and 96%
- Population Pyknosed Nuclei (%) [3]: 8% and 10%
- Population Tubulin-Different-Phenotype (%) [3]: 2% and 4%
- Population Apoptotic (%) [4]: 89% and 83%
- Population Fragmented Nuclei (%) [4]: 18% and 9%
- Population Healthy Nuclei (%) [4]: 71% and 85%
- Population Hoechst High Intensity Objects (%) [4]: 2% and 0%
- Population Membrane Permeable-Phenotype (%) [4]: 4% and 5%
- Population Mitochondria Different-Phenotype (%) [4]: 2%
- Population Mitotic Cells (%) [4]: 10% and 16%
- Population Normal (%) [4]: 97% and 99%
- Population Pyknosed Nuclei (%) [4]: 9% and 5%
- Population Tubulin-Different-Phenotype (%) [4]: 0% and 5%
- Total Cell Count [4]: 314 and 108
- Population Apoptotic (%) [5]: 83% and 92%
- Population Fragmented Nuclei (%) [5]: 12% and 20%
- Population Healthy Nuclei (%) [5]: 76% and 68%
- Population Hoechst High Intensity Objects (%) [5]: 2% and 4%
- Population Membrane Permeable-Phenotype (%) [5]: 4% and 8%
- Population Mitochondria Different-Phenotype (%) [5]: 2% and 4%
- Population Mitotic Cells (%) [5]: 16% and 7%
- Population Normal (%) [5]: 97% and 95%
- Population Pyknosed Nuclei (%) [5]: 10% and 11%
- Population Tubulin-Different-Phenotype (%) [5]: 3% and 1%
- Population Apoptotic (%) [6]: 95% and 100%
- Population Fragmented Nuclei (%) [6]: 15% and 12%
- Population Healthy Nuclei (%) [6]: 75% and 78%
- Population Hoechst High Intensity Objects (%) [6]: 2%
- Population Membrane Permeable-Phenotype (%) [6]: 7% and 3%
- Population Mitochondria Different-Phenotype (%) [6]: 4% and 3%
- Population Mitotic Cells (%) [6]: 5% and 0%
- Population Normal (%) [6]: 97%
- Population Pyknosed Nuclei (%) [6]: 9%
- Population Tubulin-Different-Phenotype (%) [6]: 5% and 3%
- Total Cell Count [6]: 435 and 170

Compound: O=C(O)c1cc2ccccc2c(Cc2c(O)c(C(=O)O)cc3ccccc23)c1O [PAMOIC ACID]
- Population Apoptotic (%) [1]: 85% and 50%
- Population Fragmented Nuclei (%) [1]: 23% and 15%
- Population Healthy Nuclei (%) [1]: 68% and 73%
- Population Hoechst High Intensity Objects (%) [1]: 1% and 0%
- Population Membrane Permeable-Phenotype (%) [1]: 2% and 12%
- Population Mitochondria Different-Phenotype (%) [1]: 0% and 6%
- Population Normal (%) [1]: 98% and 100%
- Population Pyknosed Nuclei (%) [1]: 8% and 11%
- Population Tubulin-Different-Phenotype (%) [1]: 0% and 13%
- Total Cell Count [1]: 246 and 109
- Population Apoptotic (%) [2]: 75% and 87%
- Population Fragmented Nuclei (%) [2]: 19%
- Population Healthy Nuclei (%) [2]: 75%
- Population Hoechst High Intensity Objects (%) [2]: 2% and 0%
- Population Membrane Permeable-Phenotype (%) [2]: 6% and 5%
- Population Mitochondria Different-Phenotype (%) [2]: 1% and 3%
- Population Mitotic Cells (%) [2]: 25% and 12%
- Population Normal (%) [2]: 97% and 100%
- Population Pyknosed Nuclei (%) [2]: 4% and 5%
- Population Tubulin-Different-Phenotype (%) [2]: 4% and 2%
- Total Cell Count [2]: 259 and 140
- Population Apoptotic (%) [3]: 92% and 76%
- Population Fragmented Nuclei (%) [3]: 18% and 20%
- Population Healthy Nuclei (%) [3]: 72% and 70%
- Population Hoechst High Intensity Objects (%) [3]: 1% and 0%
- Population Membrane Permeable-Phenotype (%) [3]: 2% and 11%
- Population Mitochondria Different-Phenotype (%) [3]: 0% and 2%
- Population Mitotic Cells (%) [3]: 8% and 23%
- Population Normal (%) [3]: 98% and 99%
- Population Pyknosed Nuclei (%) [3]: 8% and 9%
- Population Tubulin-Different-Phenotype (%) [3]: 1% and 7%
- Total Cell Count [3]: 288 and 139
- Population Apoptotic (%) [4]: 82% and 90%
- Population Fragmented Nuclei (%) [4]: 17% and 13%
- Population Healthy Nuclei (%) [4]: 76% and 79%
- Population Hoechst High Intensity Objects (%) [4]: 3% and 1%
- Population Membrane Permeable-Phenotype (%) [4]: 5% and 7%
- Population Mitochondria Different-Phenotype (%) [4]: 2% and 3%
- Population Mitotic Cells (%) [4]: 17% and 9%
- Population Normal (%) [4]: 96% and 98%
- Population Pyknosed Nuclei (%) [4]: 5% and 6%
- Population Tubulin-Different-Phenotype (%) [4]: 3% and 7%
- Total Cell Count [4]: 314 and 163
- Population Apoptotic (%) [5]: 83% and 90%
- Population Fragmented Nuclei (%) [5]: 16% and 11%
- Population Healthy Nuclei (%) [5]: 74% and 76%
- Population Hoechst High Intensity Objects (%) [5]: 1% and 2%
- Population Membrane Permeable-Phenotype (%) [5]: 2% and 9%
- Population Mitochondria Different-Phenotype (%) [5]: 1% and 3%
- Population Mitotic Cells (%) [5]: 16% and 10%
- Population Normal (%) [5]: 98% and 97%
- Population Pyknosed Nuclei (%) [5]: 9% and 11%
- Population Tubulin-Different-Phenotype (%) [5]: 2% and 5%
- Total Cell Count [5]: 469 and 177
- Population Apoptotic (%) [6]: 96% and 89%
- Population Fragmented Nuclei (%) [6]: 15% and 20%
- Population Healthy Nuclei (%) [6]: 77% and 66%
- Population Hoechst High Intensity Objects (%) [6]: 3% and 0%
- Population Membrane Permeable-Phenotype (%) [6]: 5% and 6%
- Population Mitochondria Different-Phenotype (%) [6]: 1% and 2%
- Population Mitotic Cells (%) [6]: 3% and 10%
- Population Normal (%) [6]: 96% and 99%
- Population Pyknosed Nuclei (%) [6]: 6% and 13%
- Population Tubulin-Different-Phenotype (%) [6]: 4% and 2%
- Total Cell Count [6]: 455 and 218

Compound: COCCCN1CCC(NC(=O)c2cc(Cl)c(N)c3c2OCC3)CC1 [PRUCALOPRIDE]
- Population Apoptotic (%) [1]: 84% and 87%
- Population Fragmented Nuclei (%) [1]: 30% and 21%
- Population Healthy Nuclei (%) [1]: 63% and 71%
- Population Hoechst High Intensity Objects (%) [1]: 1% and 0%
- Population Membrane Permeable-Phenotype (%) [1]: 7% and 12%
- Population Mitochondria Different-Phenotype (%) [1]: 3% and 7%
- Population Mitotic Cells (%) [1]: 15% and 12%
- Population Normal (%) [1]: 98% and 99%
- Population Pyknosed Nuclei (%) [1]: 6% and 7%
- Population Tubulin-Different-Phenotype (%) [1]: 4% and 8%
- Total Cell Count [1]: 207 and 110
- Population Apoptotic (%) [2]: 68% and 47%
- Population Fragmented Nuclei (%) [2]: 22% and 13%
- Population Healthy Nuclei (%) [2]: 63% and 73%
- Population Hoechst High Intensity Objects (%) [2]: 3% and 2%
- Population Membrane Permeable-Phenotype (%) [2]: 4% and 1%
- Population Mitochondria Different-Phenotype (%) [2]: 0% and 1%
- Population Mitotic Cells (%) [2]: 31% and 52%
- Population Normal (%) [2]: 96% and 97%
- Population Pyknosed Nuclei (%) [2]: 13% and 12%
- Population Tubulin-Different-Phenotype (%) [2]: 2% and 1%
- Total Cell Count [2]: 238 and 140
- Population Apoptotic (%) [3]: 80%
- Population Fragmented Nuclei (%) [3]: 26% and 23%
- Population Healthy Nuclei (%) [3]: 65% and 69%
- Population Hoechst High Intensity Objects (%) [3]: 2% and 1%
- Population Membrane Permeable-Phenotype (%) [3]: 5% and 8%
- Population Mitochondria Different-Phenotype (%) [3]: 3% and 4%
- Population Mitotic Cells (%) [3]: 20%
- Population Normal (%) [3]: 97% and 98%
- Population Pyknosed Nuclei (%) [3]: 8% and 7%
- Population Tubulin-Different-Phenotype (%) [3]: 5% and 7%
- Total Cell Count [3]: 247 and 132
- Population Apoptotic (%) [4]: 87% and 77%
- Population Fragmented Nuclei (%) [4]: 23% and 12%
- Population Healthy Nuclei (%) [4]: 64% and 76%
- Population Hoechst High Intensity Objects (%) [4]: 4% and 1%
- Population Membrane Permeable-Phenotype (%) [4]: 5% and 3%
- Population Mitochondria Different-Phenotype (%) [4]: 2%
- Population Mitotic Cells (%) [4]: 12% and 22%
- Population Normal (%) [4]: 95% and 98%
- Population Pyknosed Nuclei (%) [4]: 12% and 11%
- Population Tubulin-Different-Phenotype (%) [4]: 4% and 3%
- Total Cell Count [4]: 280 and 161
- Population Apoptotic (%) [5]: 85% and 86%
- Population Fragmented Nuclei (%) [5]: 20%
- Population Healthy Nuclei (%) [5]: 73% and 67%
- Population Hoechst High Intensity Objects (%) [5]: 3% and 2%
- Population Membrane Permeable-Phenotype (%) [5]: 3% and 11%
- Population Mitochondria Different-Phenotype (%) [5]: 1% and 6%
- Population Mitotic Cells (%) [5]: 14% and 13%
- Population Normal (%) [5]: 96% and 97%
- Population Pyknosed Nuclei (%) [5]: 6% and 11%
- Population Tubulin-Different-Phenotype (%) [5]: 3% and 9%
- Total Cell Count [5]: 352 and 199
- Population Apoptotic (%) [6]: 88% and 90%
- Population Fragmented Nuclei (%) [6]: 17% and 11%
- Population Healthy Nuclei (%) [6]: 69% and 79%
- Population Hoechst High Intensity Objects (%) [6]: 1%
- Population Membrane Permeable-Phenotype (%) [6]: 5% and 3%
- Population Mitochondria Different-Phenotype (%) [6]: 2% and 3%
- Population Mitotic Cells (%) [6]: 11% and 9%
- Population Normal (%) [6]: 98%
- Population Pyknosed Nuclei (%) [6]: 12% and 9%
- Population Tubulin-Different-Phenotype (%) [6]: 2% and 1%
- Total Cell Count [6]: 347 and 245
